≈ marks a conversion by molar mass, not a printed value. Calls of active or inactive are those of the source. The rule behind the calls is not given here.
What was measured:
Bacillus cereus [1] = assay: Antimicrobial activity against Bacillus cereus at 10 ug/disk after 24 hrs by disk diffusion assay; assay type: functional
Procedure, shortened: (§1)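 Disc diffusion on 4 mm filter discs. Bacteria are grown overnight in LB at 28 C, then adjusted in saline to 1.0 × 10^5 cfu/ml. The suspension is mixed into top agar over peptone agar plates. Plates are incubated 24 h at 28 C, and growth-inhibition zone diameter is measured. Streptomycin and ampicillin controls are applied from a 1 mg/ml stock. Tests are done in duplicate.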

Micrococcus flavus [2] = assay: Antimicrobial activity against Micrococcus flavus at 10 ug/disk after 24 hrs by disk diffusion assay; assay type: functional; procedure, shortened: as §1
Staphylococcus aureus [3] = assay: Antimicrobial activity against Staphylococcus aureus at 10 ug/disk after 24 hrs by disk diffusion assay; assay type: functional; procedure, shortened: as §1
Escherichia coli [4] = assay: Antimicrobial activity against Escherichia coli at 10 ug/disk after 24 hrs by disk diffusion assay; assay type: functional; procedure, shortened: as §1
Pseudomonas aeruginosa [5] = assay: Antimicrobial activity against Pseudomonas aeruginosa at 10 ug/disk after 24 hrs by disk diffusion assay; assay type: functional; procedure, shortened: as §1
Enterobacter cloacae [6] = assay: Antimicrobial activity against Enterobacter cloacae at 10 ug/disk after 24 hrs by disk diffusion assay; assay type: functional; procedure, shortened: as §1
Salmonella typhimurium [7] = assay: Antimicrobial activity against Salmonella Typhimurium at 10 ug/disk after 24 hrs by disk diffusion assay; assay type: functional, organism-based; details: Salmonella enterica subsp. enterica serovar Typhimurium; procedure, shortened: as §1
Listeria monocytogenes [8] = assay: Antimicrobial activity against Listeria monocytogenes at 10 ug/disk after 24 hrs by disk diffusion assay; assay type: functional; procedure, shortened: as §1
Bacillus cereus [9] = assay: Antimicrobial activity against Bacillus cereus at 1 umol/disk after 24 hrs by disk diffusion assay; assay type: functional; procedure, shortened: as §1
Micrococcus flavus [10] = assay: Antimicrobial activity against Micrococcus flavus at 1 umol/disk after 24 hrs by disk diffusion assay; assay type: functional; procedure, shortened: as §1
Staphylococcus aureus [11] = assay: Antimicrobial activity against Staphylococcus aureus at 1 umol/disk after 24 hrs by disk diffusion assay; assay type: functional; procedure, shortened: as §1
Escherichia coli [12] = assay: Antimicrobial activity against Escherichia coli at 1 umol/disk after 24 hrs by disk diffusion assay; assay type: functional; procedure, shortened: as §1
Pseudomonas aeruginosa [13] = assay: Antimicrobial activity against Pseudomonas aeruginosa at 1 umol/disk after 24 hrs by disk diffusion assay; assay type: functional; procedure, shortened: as §1
Enterobacter cloacae [14] = assay: Antimicrobial activity against Enterobacter cloacae at 1 umol/disk after 24 hrs by disk diffusion assay; assay type: functional; procedure, shortened: as §1
Salmonella typhimurium [15] = assay: Antimicrobial activity against Salmonella Typhimurium at 1 umol/disk after 24 hrs by disk diffusion assay; assay type: functional, organism-based; details: Salmonella enterica subsp. enterica serovar Typhimurium; procedure, shortened: as §1
Bacillus cereus [16] = assay: Antimicrobial activity against Bacillus cereus at 1 umol/spot after 18 hrs by TLC-bioautographic method; assay type: functional
Procedure, shortened: (§2)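 TLC bioautography. Samples are spotted on silica gel TLC plates, then sprayed with bacteria (1.0 × 10^5 cfu/ml) in tryptic soy broth. Plates are incubated 18 h at 37 C and sprayed with 3% aqueous p-iodonitrotetrazolium violet. After a further 3 h, growth is stopped with 70% EtOH. White zones on a pink background are scored as inhibition-zone diameter with standard errors.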

Micrococcus flavus [17] = assay: Antimicrobial activity against Micrococcus flavus at 1 umol/spot after 18 hrs by TLC-bioautographic method; assay type: functional; procedure, shortened: as §2
Staphylococcus aureus [18] = assay: Antimicrobial activity against Staphylococcus aureus at 1 umol/spot after 18 hrs by TLC-bioautographic method; assay type: functional; procedure, shortened: as §2
Escherichia coli [19] = assay: Antimicrobial activity against Escherichia coli at 1 umol/spot after 18 hrs by TLC-bioautographic method; assay type: functional; procedure, shortened: as §2
Pseudomonas aeruginosa [20] = assay: Antimicrobial activity against Pseudomonas aeruginosa at 1 umol/spot after 18 hrs by TLC-bioautographic method; assay type: functional; procedure, shortened: as §2
Enterobacter cloacae [21] = assay: Antimicrobial activity against Enterobacter cloacae at 1 umol/spot after 18 hrs by TLC-bioautographic method; assay type: functional; procedure, shortened: as §2
Salmonella typhimurium [22] = assay: Antimicrobial activity against Salmonella Typhimurium at 1 umol/spot after 18 hrs by TLC-bioautographic method; assay type: functional, Salmonella enterica subsp. enterica serovar Typhimurium; procedure, shortened: as §2
Listeria monocytogenes [23] = assay: Antimicrobial activity against Listeria monocytogenes at 1 umol/spot after 18 hrs by TLC-bioautographic method; assay type: functional; procedure, shortened: as §2
Bacillus cereus [24] = assay: Antimicrobial activity against Bacillus cereus after 24 hrs by microdilution technique; assay type: functional
Procedure, shortened: (§3)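 Broth microdilution in LB medium. Inoculum is 1.0 × 10^4 cfu per well, from a saline-adjusted suspension of 1.0 × 10^5 cfu/ml. Compounds are dissolved in DMSO. Incubated 24 h at 28 C. MIC is the lowest concentration with no visible growth under a binocular microscope. MBC is read by subculture into fresh broth for 72 h, with no growth taken as 99.5% kill. OD is read at 655 nm.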

Micrococcus flavus [25] = assay: Antimicrobial activity against Micrococcus flavus after 24 hrs by microdilution technique; assay type: functional; procedure, shortened: as §3
Staphylococcus aureus [26] = assay: Antimicrobial activity against Staphylococcus aureus after 24 hrs by microdilution technique; assay type: functional; procedure, shortened: as §3
Escherichia coli [27] = assay: Antimicrobial activity against Escherichia coli after 24 hrs by microdilution technique; assay type: functional; procedure, shortened: as §3
Pseudomonas aeruginosa [28] = assay: Antimicrobial activity against Pseudomonas aeruginosa after 24 hrs by microdilution technique; assay type: functional; procedure, shortened: as §3
Enterobacter cloacae [29] = assay: Antimicrobial activity against Enterobacter cloacae after 24 hrs by microdilution technique; assay type: functional; procedure, shortened: as §3
Salmonella typhimurium [30] = assay: Antimicrobial activity against Salmonella Typhimurium after 24 hrs by microdilution technique; assay type: functional, Salmonella enterica subsp. enterica serovar Typhimurium; details: Salmonella enterica; procedure, shortened: as §3
Listeria monocytogenes [31] = assay: Antimicrobial activity against Listeria monocytogenes after 24 hrs by microdilution technique; assay type: functional; procedure, shortened: as §3
Listeria monocytogenes [32] = assay: Antimicrobial activity against Listeria monocytogenes at 1 umol/disk after 24 hrs by disk diffusion assay; assay type: functional; procedure, shortened: as §1

Row | MIC (Bacillus cereus [24]) | SMILES | inhibition zone (IZ) (Bacillus cereus [1]) | inhibition zone (IZ) (Staphylococcus aureus [3]) | inhibition zone (IZ) (Enterobacter cloacae [6]) | inhibition zone (IZ) (Salmonella typhimurium [7]) | inhibition zone (IZ) (Bacillus cereus [9]) | inhibition zone (IZ) (Micrococcus flavus [10]) | inhibition zone (IZ) (Staphylococcus aureus [11]) | inhibition zone (IZ) (Escherichia coli [12]) | inhibition zone (IZ) (Enterobacter cloacae [14]) | inhibition zone (IZ) (Salmonella typhimurium [15]) | inhibition zone (IZ) (Bacillus cereus [16]) | inhibition zone (IZ) (Micrococcus flavus [17]) | inhibition zone (IZ) (Staphylococcus aureus [18]) | inhibition zone (IZ) (Escherichia coli [19]) | inhibition zone (IZ) (Pseudomonas aeruginosa [20]) | inhibition zone (IZ) (Enterobacter cloacae [21]) | inhibition zone (IZ) (Listeria monocytogenes [23]) | MBC (Bacillus cereus [24]) | MBC (Micrococcus flavus [25]) | other results
1 | 86.5 µM (≈ 50 µg/mL) | COc1ccccc1-c1cc(-c2ccc(Nc3nc(Nc4ccccc4)nc(Nc4ccccc4)n3)cc2)nc(N)c1C#N | inactive | inactive | inactive | inactive | inactive | 0.06 millimeter | inactive | 0.04 millimeter | inactive | inactive | inactive | 0.06 millimeter | inactive | inactive | inactive | 0.08 millimeter | 0.09 millimeter | 173 µM (≈ 99.9 µg/mL) | 173 µM (≈ 99.9 µg/mL) | zone of inhibition at 10 µg/disc (Micrococcus flavus [2]; read-out: IZ): 10 mm; zone of inhibition at 10 µg/disc (Escherichia coli [4]; read-out: IZ): 7 mm; inhibition zone (IZ) (Pseudomonas aeruginosa [5]): inactive; zone of inhibition at 10 µg/disc (Listeria monocytogenes [8]; read-out: IZ): 6 mm; inhibition zone (IZ) (Pseudomonas aeruginosa [13]): inactive; inhibition zone (IZ) (Salmonella typhimurium [22]): 0.07 millimeter; MIC (Micrococcus flavus [25]): 86.5 µM (≈ 50 µg/mL); MBC (Staphylococcus aureus [26]): 346 µM (≈ 200 µg/mL); MIC (Staphylococcus aureus [26]): 173 µM (≈ 99.9 µg/mL); MBC (Escherichia coli [27]): 346 µM (≈ 200 µg/mL); MIC (Escherichia coli [27]): 173 µM (≈ 99.9 µg/mL); MBC (Pseudomonas aeruginosa [28]): 692 µM (≈ 400 µg/mL); MIC (Pseudomonas aeruginosa [28]): 346 µM (≈ 200 µg/mL); MBC (Enterobacter cloacae [29]): 346 µM (≈ 200 µg/mL); MIC (Enterobacter cloacae [29]): 173 µM (≈ 99.9 µg/mL); MBC (Salmonella typhimurium [30]): 346 µM (≈ 200 µg/mL); MIC (Salmonella typhimurium [30]): 173 µM (≈ 99.9 µg/mL); MBC (Listeria monocytogenes [31]): 692 µM (≈ 400 µg/mL); MIC (Listeria monocytogenes [31]): 346 µM (≈ 200 µg/mL)
2 | 134 µM (≈ 69 µg/mL) | COc1ccccc1/C=C/C(=O)c1ccc(Nc2nc(Nc3ccccc3)nc(Nc3ccccc3)n2)cc1 | inactive | inactive | inactive | inactive | inactive | inactive | inactive | inactive | inactive | inactive | 0.06 millimeter | inactive | 0.07 millimeter | inactive | inactive | 0.08 millimeter | 0.08 millimeter | 268 µM (≈ 138 µg/mL) | 536 µM (≈ 276 µg/mL) | inhibition zone (IZ) (Micrococcus flavus [2]): inactive; inhibition zone (IZ) (Escherichia coli [4]): inactive; zone of inhibition at 10 µg/disc (Pseudomonas aeruginosa [5]; read-out: IZ): 6 mm; inhibition zone (IZ) (Listeria monocytogenes [8]): inactive; inhibition zone (IZ) (Listeria monocytogenes [32]): inactive; inhibition zone (IZ) (Salmonella typhimurium [22]; Salmonella enterica subsp. enterica serovar Typhimurium): inactive; MIC (Micrococcus flavus [25]): 268 µM (≈ 138 µg/mL); MBC (Staphylococcus aureus [26]): 268 µM (≈ 138 µg/mL); MIC (Staphylococcus aureus [26]): 134 µM (≈ 69 µg/mL); MBC (Escherichia coli [27]): 268 µM (≈ 138 µg/mL); MIC (Escherichia coli [27]): 134 µM (≈ 69 µg/mL); MBC (Pseudomonas aeruginosa [28]): 536 µM (≈ 276 µg/mL); MIC (Pseudomonas aeruginosa [28]): 268 µM (≈ 138 µg/mL); MBC (Enterobacter cloacae [29]): 536 µM (≈ 276 µg/mL); MIC (Enterobacter cloacae [29]): 268 µM (≈ 138 µg/mL); MBC (Salmonella typhimurium [30]): 536 µM (≈ 276 µg/mL); MIC (Salmonella typhimurium [30]): 268 µM (≈ 138 µg/mL); MBC (Listeria monocytogenes [31]): 536 µM (≈ 276 µg/mL); MIC (Listeria monocytogenes [31]): 268 µM (≈ 138 µg/mL)

Reference: ChEMBL document CHEMBL1154716, “Synthesis of some new S-triazine based chalcones and their derivatives as potent antimicrobial agents” (2010)
